Assay results reported in ChEMBL document CHEMBL5678813, “Optimization of a novel series of N-phenylindoline-5-sulfonamide-based acyl CoA:monoacylglycerol acyltransferase-2 inhibitors: Mitigation of CYP3A4 time-dependent inhibition and phototoxic liabilities” (Bioorg Med Chem, 2015).

Tests used:
[1] = Volume of distribution at steady state in mouse at 0.1 mg/kg, iv administered as cassette dose by LC/MS/MS analysis; type: ADME, organism-based; conditions: in vivo, read-out: Vdss
In short: (§1)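 Non-fasted mice dosed by cassette, iv 0.1 mg/kg or po 1 mg/kg suspended in 0.5% methylcellulose aqueous solution; plasma obtained from blood by centrifugation, deproteinized with acetonitrile, and compound concentrations measured by LC/MS/MS.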

[2] = molecular target: T1, Diacylglycerol O-acyltransferase 1 (Homo sapiens, UniProt O75907); test: Inhibition of N-terminal FLAG-tagged full-length human DGAT1 expressed in recombinant baculovirus infected Sf21 cells using [1-14C]-oleoyl-CoA and 1,2-dioleoyl-glycerol as substrate incubated for 40 mins by TLC analysis
T1 sequence (O75907 whole entry): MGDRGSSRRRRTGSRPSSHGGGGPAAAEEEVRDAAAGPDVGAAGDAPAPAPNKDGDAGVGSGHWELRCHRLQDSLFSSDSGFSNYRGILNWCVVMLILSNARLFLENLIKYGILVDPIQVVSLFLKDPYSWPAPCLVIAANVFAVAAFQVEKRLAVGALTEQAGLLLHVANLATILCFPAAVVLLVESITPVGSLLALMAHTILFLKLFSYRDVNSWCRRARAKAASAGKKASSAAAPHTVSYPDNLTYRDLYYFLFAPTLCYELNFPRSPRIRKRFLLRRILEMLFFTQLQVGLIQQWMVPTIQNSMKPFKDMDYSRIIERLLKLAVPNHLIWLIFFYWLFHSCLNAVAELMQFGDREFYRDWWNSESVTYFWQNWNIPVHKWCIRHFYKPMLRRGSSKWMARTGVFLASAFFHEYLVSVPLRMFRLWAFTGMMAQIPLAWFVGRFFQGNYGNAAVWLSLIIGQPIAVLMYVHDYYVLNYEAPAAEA
In short: (§2)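 Membranes from baculovirus-infected Sf-21 cells, each enzyme at 30 µg/mL, incubated with 5 µM [1-14C]-oleoyl-CoA and 40 µM 1,2-dioleoyl-glycerol for 40 min at 32 °C. Lipids extracted by modified Bligh & Dyer, resolved on silica TLC, and radioactivity incorporated into lipids quantified.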

[3] = Permeability of compound at pH 7.4 by PAMPA assay; type: ADME; conditions: read-out: permeability
In short: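 Passive permeability measured by PAMPA at pH 7.4.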

[4] = MRT in mouse at 1 mg/kg, po administered as cassette dose by LC/MS/MS analysis; type: ADME, organism-based; conditions: in vivo; in short: as §1
[5] = molecular target: CYP3A4 (Homo sapiens, UniProt P08684); test: Reversible inhibition of CYP3A4 in human liver microsomes using midazolam as substrate at 10 uM incubated for 10 mins by LC/MS/MS analysis relative to control; type: ADME, Microsome; conditions: probe midazolam
In short: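 Human liver microsomes at 0.1 mg/mL incubated 10 min at 37 °C with isoform-specific substrate and 10 µM test compound. Pairs: 1A2 tacrine/1-hydroxytacrine; 2C8 paclitaxel/6α-hydroxypaclitaxel; 2C9 tolbutamide/4-hydroxytolbutamide; 2D6 dextromethorphan/dextrorphan; 3A4 midazolam/1'-hydroxymidazolam. Stopped with acetonitrile/water; metabolite measured by LC/MS/MS.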

[6] = molecular target: T2, Diacylglycerol O-acyltransferase 2 (Homo sapiens, UniProt Q96PD7); test: Inhibition of N-terminal FLAG-tagged full-length human DGAT2 expressed in recombinant baculovirus infected Sf21 cells using [1-14C]-oleoyl-CoA and 1,2-dioleoyl-glycerol as substrate incubated for 40 mins by TLC analysis; in short: as §2
T2 sequence (Q96PD7 whole entry): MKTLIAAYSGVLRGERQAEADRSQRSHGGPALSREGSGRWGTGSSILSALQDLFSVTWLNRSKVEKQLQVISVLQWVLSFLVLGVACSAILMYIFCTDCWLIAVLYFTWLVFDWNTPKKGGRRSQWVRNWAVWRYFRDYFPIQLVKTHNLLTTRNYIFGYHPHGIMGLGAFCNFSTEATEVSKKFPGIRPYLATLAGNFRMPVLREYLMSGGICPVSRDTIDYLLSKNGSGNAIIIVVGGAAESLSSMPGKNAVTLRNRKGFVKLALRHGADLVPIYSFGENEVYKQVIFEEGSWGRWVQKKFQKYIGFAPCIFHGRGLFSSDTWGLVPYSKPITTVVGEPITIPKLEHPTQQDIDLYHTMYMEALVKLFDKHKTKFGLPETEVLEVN

[7] = In vivo inhibition of MGAT2 in olive oil-induced C57BL/6J mouse model of hypertriglyceridemia assessed as reduction in plasma chylomicron triglyceride level at 3 mg/kg, po preadministered with compound for 6 hrs followed by Pluronic F127 addition for 30 mins and further treated with olive oil for 4 hrs by automatic analyzer relative to control; type: functional; conditions: time 10.5 hrs
In short: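 Male C57BL/6J mice (20–25 g) fasted overnight and dosed orally at 0.3, 1 or 3 mg/kg. Olive oil (8 mL/kg po) or water given 6 h later, with Pluronic F127 500 mg/kg i.p. 30 min before oil. Tail-vein plasma taken at 0, 2 and 4 h and TG measured by automatic analyzer. CM/TG = oil-group TG minus water-group TG; AUC over 4 h; n = 5, mean ± SD; Williams' test vs vehicle.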

[8] = molecular target: T3, Sterol O-acyltransferase 1 (Homo sapiens, UniProt P35610); test: Inhibition of N-terminal FLAG-tagged full-length human ACAT1 expressed in recombinant baculovirus infected Sf21 cells using [1-14C]-oleoyl-CoA and cholesterol as substrate incubated for 40 mins by TLC analysis
T3 sequence (P35610 whole entry): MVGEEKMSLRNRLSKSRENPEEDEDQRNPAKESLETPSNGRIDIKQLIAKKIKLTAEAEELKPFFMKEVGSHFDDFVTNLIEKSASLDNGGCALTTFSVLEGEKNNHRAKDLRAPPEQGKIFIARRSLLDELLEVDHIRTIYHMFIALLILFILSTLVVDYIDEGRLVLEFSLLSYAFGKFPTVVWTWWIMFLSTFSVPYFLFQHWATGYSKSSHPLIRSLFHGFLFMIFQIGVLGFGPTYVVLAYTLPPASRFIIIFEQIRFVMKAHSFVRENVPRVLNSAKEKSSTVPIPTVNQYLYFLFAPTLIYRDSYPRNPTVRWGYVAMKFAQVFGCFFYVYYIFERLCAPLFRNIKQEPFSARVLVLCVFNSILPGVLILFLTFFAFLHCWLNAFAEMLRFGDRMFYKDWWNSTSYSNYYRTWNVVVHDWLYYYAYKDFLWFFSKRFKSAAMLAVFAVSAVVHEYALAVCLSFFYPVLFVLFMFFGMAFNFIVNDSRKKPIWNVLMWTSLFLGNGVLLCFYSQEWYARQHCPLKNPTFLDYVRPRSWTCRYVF
In short: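 Sf-21 insect cell membranes from baculovirus infection, prepared in pH 7.4 phosphate/sucrose/KCl buffer. Enzyme at 30 µg/mL reacted with 5 µM [1-14C]-oleoyl-CoA and 100 µM cholesterol for 40 min at 32 °C. Lipids extracted by modified Bligh & Dyer, separated on silica TLC (hexane/ethyl ether/acetic acid), and radioactivity imaged.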

Sequence of CYP3A4 (P08684 whole entry, canonical isoform): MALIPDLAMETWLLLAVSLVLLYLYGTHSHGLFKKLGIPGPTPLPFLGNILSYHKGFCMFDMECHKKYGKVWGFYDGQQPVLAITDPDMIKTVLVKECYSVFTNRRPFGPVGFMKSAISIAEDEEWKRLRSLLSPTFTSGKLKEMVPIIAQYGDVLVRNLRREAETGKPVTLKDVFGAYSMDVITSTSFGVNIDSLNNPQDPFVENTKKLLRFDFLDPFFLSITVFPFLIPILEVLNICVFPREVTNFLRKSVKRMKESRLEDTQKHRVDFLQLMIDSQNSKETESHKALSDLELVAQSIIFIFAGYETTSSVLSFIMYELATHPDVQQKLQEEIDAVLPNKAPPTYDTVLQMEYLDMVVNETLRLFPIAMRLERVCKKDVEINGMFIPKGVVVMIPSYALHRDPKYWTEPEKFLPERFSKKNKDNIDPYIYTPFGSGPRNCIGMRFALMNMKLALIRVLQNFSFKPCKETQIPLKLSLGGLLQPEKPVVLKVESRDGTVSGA

- Vd [1]: 0.539 L/kg
- IC50 [2]: > 10 µM
- Papp [3]: 16.6 ×10⁻⁶ cm/s
- MRT [4]: 3.3 h
- inhibition at 10 min, 10 µM [5]: < 10%
- IC50 [6]: > 10 µM
- IC50 [8]: > 10 µM
Compound: Cn1nc(C(F)(F)F)cc1-c1cnc(N2CCc3cc(S(=O)(=O)Nc4c(F)cc(Cl)cc4F)cc(N4CCCC4=O)c32)nc1 [TP-020]
- inhibition in vivo at 3 mg/kg [7]: 100%
